One data set concerns Monocyte. As to the kind of experiment: Cytotoxicity against human monocytes assessed as reduction in LDH release at <=1 uM after 2 to 24 hrs by CytoTox96 nonradioactive assay. It counts as cell-based. The settings on record: time 2-24 hrs. The essentials: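 Monocytes at 4 × 10^5/mL in monocyte medium treated 2 or 24 h at 37 °C, 5% CO2, with 0.1% DMSO vehicle. LDH release measured by CytoTox 96 kit, with Triton X-100 (0.8%) defining maximum release.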
(In general: LDH leaks from cells whose membrane has failed.)

The target of data set [1] is T1, Bifunctional epoxide hydrolase 2 (Homo sapiens) (UniProt P34913).
T1 sequence (whole entry): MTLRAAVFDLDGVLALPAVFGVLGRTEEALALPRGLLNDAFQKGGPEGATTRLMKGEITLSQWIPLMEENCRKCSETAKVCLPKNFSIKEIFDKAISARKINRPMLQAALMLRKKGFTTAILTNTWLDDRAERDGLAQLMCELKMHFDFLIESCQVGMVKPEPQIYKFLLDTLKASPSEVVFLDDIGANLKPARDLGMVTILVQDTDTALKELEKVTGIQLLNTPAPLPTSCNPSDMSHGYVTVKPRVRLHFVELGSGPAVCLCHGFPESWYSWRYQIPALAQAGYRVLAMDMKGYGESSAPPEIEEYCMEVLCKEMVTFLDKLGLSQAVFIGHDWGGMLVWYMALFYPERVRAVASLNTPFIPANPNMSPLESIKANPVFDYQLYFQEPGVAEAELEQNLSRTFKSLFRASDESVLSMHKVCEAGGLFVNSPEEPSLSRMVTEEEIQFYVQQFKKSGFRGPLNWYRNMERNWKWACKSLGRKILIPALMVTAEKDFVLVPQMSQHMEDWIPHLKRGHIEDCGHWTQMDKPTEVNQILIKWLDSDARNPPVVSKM
As to the kind of experiment: Inhibition of recombinant human sEH expressed in Sf9 insect cells at 10 uM using PHOME as substrate preincubated for 10 mins followed by substrate addition and measured after 60 mins by fluorescence microplate method. The settings on record: time 70.0 min.

Another data set relates to Keratinocyte. Description: Antiinflammatory activity in cytokine cocktail-induced reconstructed human epidermis model assessed as decrease in pH at 5 to 25 uM after 4 days. In kind it is functional, cell-based. The settings on record: dose 5-25 µM, time 4.0 day. In a few lines: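 Reconstructed human epidermis exposed to compound and stressed with a cytokine cocktail for 4 days. Readouts: IL-8 in growth medium, H&E morphology, transepidermal water loss, stratum corneum permeability to Lucifer yellow with DAPI nuclear stain, and surface pH. n = 2–3 independent experiments.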

Data set [2] has as its system Mus musculus. Description: Antiinflammatory activity in zymosan-induced CD-1 mouse peritonitis model assessed as reduction in LTC4 level at 10 mg/kg, ip preincubated with compound for 30 mins followed by zymosan addition and measured after 30 mins by ELISA. The settings on record: time 60.0 min. In kind it is functional, organism-based. The essentials: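 Compound 10 mg/kg i.p. in zymosan-induced peritonitis; mice killed 30 min after zymosan injection; exudate LTC4 measured by ELISA; statistics by two-tailed unpaired t-test of log data.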
A general note: An ELISA detects its analyte on a solid surface through an enzyme-linked reagent.

For data set [3], the target named is T2, Prostaglandin G/H synthase 2 (Homo sapiens) (UniProt P35354).
T2 sequence (whole entry): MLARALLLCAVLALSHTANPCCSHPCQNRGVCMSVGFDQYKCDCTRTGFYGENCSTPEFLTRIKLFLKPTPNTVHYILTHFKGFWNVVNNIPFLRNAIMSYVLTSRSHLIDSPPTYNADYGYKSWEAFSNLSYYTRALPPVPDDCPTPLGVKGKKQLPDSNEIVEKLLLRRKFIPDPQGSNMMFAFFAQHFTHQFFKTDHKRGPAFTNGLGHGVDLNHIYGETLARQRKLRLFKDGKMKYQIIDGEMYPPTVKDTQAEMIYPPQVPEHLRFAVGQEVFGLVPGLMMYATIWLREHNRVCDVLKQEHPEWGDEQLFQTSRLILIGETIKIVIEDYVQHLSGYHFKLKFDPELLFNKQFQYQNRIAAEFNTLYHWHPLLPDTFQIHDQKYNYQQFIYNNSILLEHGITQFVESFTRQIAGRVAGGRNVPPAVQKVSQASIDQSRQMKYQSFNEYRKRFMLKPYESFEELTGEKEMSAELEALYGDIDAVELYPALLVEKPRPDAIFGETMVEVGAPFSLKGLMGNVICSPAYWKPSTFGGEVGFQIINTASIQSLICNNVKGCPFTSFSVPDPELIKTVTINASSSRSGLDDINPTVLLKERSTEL
As to the kind of experiment: Inhibition of recombinant human COX-2 assessed as reduction in 12-HHT formation at 10 uM using arachidonic acid as substrate preincubated for 6 mins followed by substrate addition by RPL-HPLC method.

Data set [4] deals with Mus musculus. Description: Antiinflammatory activity in zymosan-induced CD-1 mouse peritonitis model assessed as increase in RvE3 levels at 10 mg/kg, po preincubated with compound for 60 mins followed by zymosan addition and measured after 30 mins by UPLC-MS/MS analysis. In kind it is functional, organism-based. Particulars: time 90.0 min. In a few lines: (§1)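 Oral dosing at 10 mg/kg in zymosan peritonitis; mice killed 30 min after zymosan. Peritoneal exudate lipid mediators and fatty acids profiled by UPLC-MS/MS, with LTC4 measured by ELISA; results expressed as fold change versus vehicle.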

Data set [5] addresses Prostaglandin G/H synthase 1 (Homo sapiens) (UniProt P23219). Description: Inhibition of COX-1 in human platelets assessed as reduction in 12-HHT formation at 10 uM using arachidonic acid as substrate preincubated for 5 mins followed by substrate addition and measured after 5 mins by RPL-HPLC method. The settings on record: Platelet, time 10.0 min. It counts as tissue-based.

The subject of data set [6] is Mus musculus. Description: Antiinflammatory activity in zymosan-induced CD-1 mouse peritonitis model assessed as reduction in 5-LOX product level at 10 mg/kg, po preincubated with compound for 60 mins followed by zymosan addition and measured after 30 mins. It counts as functional, organism-based. Particulars: time 90.0 min. The essentials:
as §1

Data set [7] in a line: Drug metabolism in human liver-on-chip assessed as compound oxidization at 12a' or 13' of omega-carboxylic acid incubated for 48 hrs by UPLC-MS/MS anlaysis. It counts as ADME, tissue-based. In a few lines: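 Liver-on-chip built from differentiated HepaRG cells (hepatocyte-like and biliary-like) with a HUVEC endothelial layer. Loaded with compound at 1 μM and incubated 48 h; compound and metabolites quantified from extracted chromatograms; n = 3 independent experiments.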

Structures are written as SMILES. Calls of active or inactive are those of the source. The rule behind the calls is not given here.

Chain of Prostaglandin G/H synthase 1 (Homo sapiens) (P23219 whole entry): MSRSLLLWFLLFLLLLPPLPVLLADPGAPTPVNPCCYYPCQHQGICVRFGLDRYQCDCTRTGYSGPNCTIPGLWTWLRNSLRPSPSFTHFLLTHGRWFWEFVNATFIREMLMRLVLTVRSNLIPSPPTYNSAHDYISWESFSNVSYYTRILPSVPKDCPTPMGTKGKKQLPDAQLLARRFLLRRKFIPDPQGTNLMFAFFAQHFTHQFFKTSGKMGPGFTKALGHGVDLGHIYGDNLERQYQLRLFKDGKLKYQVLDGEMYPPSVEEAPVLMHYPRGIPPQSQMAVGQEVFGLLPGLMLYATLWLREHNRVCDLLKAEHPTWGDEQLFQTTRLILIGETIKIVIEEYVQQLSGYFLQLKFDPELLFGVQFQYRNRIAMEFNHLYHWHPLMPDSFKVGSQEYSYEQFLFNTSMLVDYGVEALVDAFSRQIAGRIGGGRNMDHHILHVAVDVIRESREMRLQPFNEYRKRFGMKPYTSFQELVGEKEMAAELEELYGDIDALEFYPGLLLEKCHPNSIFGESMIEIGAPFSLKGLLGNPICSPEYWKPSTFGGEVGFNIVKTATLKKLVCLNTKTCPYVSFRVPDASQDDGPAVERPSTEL

With `C/C(=C\CC/C(C)=C/CC[C@]1(C)CCc2c(C)c(O)c(C)c(C)c2O1)CCC=C(CO)CO`, the Activity entry in the data set with Monocyte is “Non-Toxic”. In addition, the inhibition entry in [1], in data set [3] and in data set [5] was “inactive” in each case. In addition, the outcome in the data set with Keratinocyte, in the data set on Mus musculus [2], in the data set with Mus musculus [4] and in the data set on Mus musculus [6] was Active. For the same compound, the Drug metabolism entry in [7] is on record as “Metabolite_Detected”.
